KCNK9 block = KCNK9 potassium channel inhibitors, primary screen, HEK293 cells, thallium flux; Potassium channel subfamily K member 9 (Homo sapiens), Q9NPC2; FluxOR thallium flux fluorescence; active compounds read low; actives 1.2% (n = 310,000); B-score at 10 µM; AID 488922, 2010;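 active = ratio B-score over 3 SD below the library mean, with starting fluorescence within 5 SD of its mean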;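 also: negative B-score means less thallium flux so channel inhibition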
Target sequence (Q9NPC2 whole entry, looked up): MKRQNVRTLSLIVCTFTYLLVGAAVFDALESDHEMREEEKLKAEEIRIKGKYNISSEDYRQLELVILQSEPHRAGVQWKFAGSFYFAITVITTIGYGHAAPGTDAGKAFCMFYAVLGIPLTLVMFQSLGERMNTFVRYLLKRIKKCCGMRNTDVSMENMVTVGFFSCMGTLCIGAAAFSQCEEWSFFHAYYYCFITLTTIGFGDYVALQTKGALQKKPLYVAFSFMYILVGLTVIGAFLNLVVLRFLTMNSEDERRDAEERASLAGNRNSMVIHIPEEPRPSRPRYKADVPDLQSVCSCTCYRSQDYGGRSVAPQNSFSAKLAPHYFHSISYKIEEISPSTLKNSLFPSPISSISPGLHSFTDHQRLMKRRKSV
KCNQ1 act = potentiators or activators of KCNQ1 channel, primary screen, cell-based, thallium flux, high-throughput; Potassium voltage-gated channel subfamily KQT member 1 (Homo sapiens), P51787; CHO-K1 KCNQ1, thallium flux FluxOR fluorescence; active compounds read high; B-score at 10 µM; actives 0.35% (n = 310,000);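 active = fluorescence ratio B-score, a plate-corrected score, at least three library SD, with initial intensity B-score within 5 SD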
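Assay system: CHO-K1 cells stably expressing KCNQ1. Medium: assay buffer for compound exposure, DMSO matched across wells. Timing: 37 °C overnight plating, 90-min dark dye load, 20-min compound pretreatment. Signal: kinetic FluxOR fluorescence, 10 s baseline plus 110 s post-stimulus.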
KCNK3 inh = human KCNK3 channel inhibitors, primary screen, CHO cells, FluxOR thallium flux, B-score; actives 0.84% (n = 340,000); B-score at 10 µM; Potassium channel subfamily K member 3 (Homo sapiens), O14649; FluxOR fluorescence; active compounds read low;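 active = B-score under library mean minus 4 SD, starting fluorescence ratio at most library mean plus 5 SD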;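 also: more negative B-score means stronger inhibition of thallium flux through KCNK3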
hERG protect = hERG rescue from dofetilide block, primary screen, cell-based, CHO-hERG, FluxOR thallium flux, dofetilide IC70 | actives 0.51% (n = 310,000) | activation (rescue from dofetilide block), less the hit threshold, % at 10 µM | dofetilide IC70 present | Voltage-gated inwardly rectifying potassium channel KCNH2 (Homo sapiens), Q12809;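 active = activation above the mean of controls blocked by dofetilide plus 5 SD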;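 also: thallium influx through hERG after potassium depolarization seen as dye fluorescence rise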
Kir21 block = inhibitors of mouse Kir2.1 inward-rectifier potassium channel; Inward rectifier potassium channel 2 (Mus musculus), P35561; HEK293-Kir2.1, FluxOR thallium flux fluorescence; active compounds read low; B-score at 10 µM; actives 0.85% (n = 310,000); AID 1672, 2009;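 active = fluorescence ratio B-score at or below minus 3 SD of library scores, with starting-brightness B-score within 2 SD, cut at about -4.2 in these data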;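 also: channel flux triggered by added potassium and thallium sulfate stimulus; B-score of peak minus minimum fluorescence over baseline after thallium stimulus; more negative B-score means stronger Kir2.1 block with less thallium influx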
KCNQ1 block = inhibitors of human KCNQ1 channel, primary screen, cell-based, thallium flux, high-throughput. CHO-K1 KCNQ1, FluxOR thallium flux fluorescence; active compounds read high. actives 1.3% (n = 310,000). B-score at 10 µM. AID 2642, 2010;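 active = compounds whose thallium flux B-score, printed positive for inhibition, exceeds three library SD while starting fluorescence stays within three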;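 also: channel opened by potassium depolarization with thallium stimulus after 20 min compound exposure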
KCNQ1 block val = KCNQ1 potassium channel inhibitors, confirmation, cell-based, Tl flux, duplicate; shares compounds with KCNQ1 block; KCNQ1 cell line, FluxOR thallium flux fluorescence; inhibition, % at 10 µM; actives 93% (n = 1,600);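 active = primary screen active, with duplicate mean exceeding buffer control mean plus 3 SD of buffer wells, cut at about 28% in these data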;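 also: 0% = buffer control ratio and 100% = XE991 inhibitor control ratio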
CHO Tl flux = thallium flux effects in parental CHO cells, counter-screen for KCNQ1 inhibitor project, cell-based, Tl flux; shares compounds with KCNQ1 block; parental CHO-K1, FluxOR thallium flux fluorescence ratio; active compounds read low; zero means no signal rise above baseline; fluorescence ratio (Tl flux) at 10 µM; actives 21% (n = 1,600); AID 588366, 2011;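 active = mean of duplicate thallium-flux fluorescence ratios in parental host cells more than 5 SD below the buffer control mean, cut at about 0.38 in these data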;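 also: ratio is peak minus minimum fluorescence divided by baseline fluorescence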
KCNQ1 ephys val = KCNQ1 channel inhibitors, confirmation, orthogonal assay, cell-based, automated electrophysiology; shares compounds with KCNQ1 block; KCNQ1-CHO cells, automated patch clamp current; calls only at 10 µM; actives 20% (n = 490); AID 624120, 2012;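 active = KCNQ1 current drop exceeding 3 SD of negative control wells, seen in both duplicate runs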;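 also: steady state current during a 2 s step from -80 to +40 mV; negative values mean current inhibition and positive values mean potentiation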
KCNQ2 inh = KCNQ2 channel inhibition, selectivity assay for KCNQ1 inhibitor project, cell-based; actives 71% (n = 1,600); shares compounds with KCNQ1 block; KCNQ2 cells, FluxOR thallium flux fluorescence; inhibition, % at 10 µM;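 active = mean percent inhibition of the KCNQ2 thallium signal more than 5 SD above the buffer-only control wells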;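 also: KCNQ2 expressed in CHO cells; 0% = buffer control wells and 100% = XE-991 inhibitor control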
KCNQ1 KCNE1 spec = KCNQ1/KCNE1 channel inhibition, selectivity assay for KCNQ1 inhibitor project, CHO-K1 cells, thallium flux, FluxOR; shares compounds with KCNQ1 block; FluxOR thallium flux fluorescence; inhibition, % at 10 µM; actives 77% (n = 1,600);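 active = mean percent inhibition of duplicate wells above the buffer-only control mean plus 3 SD of those controls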;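 also: 0% = buffer only wells and 100% = XE-991 inhibitor control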
KCNK9 inh conf = KCNK9 potassium channel inhibitors, confirmation, HEK293 cells, thallium flux, duplicate | AID 492992, 2010 | actives 43% (n = 4,900) | FluxOR thallium flux fluorescence | shares compounds with KCNK9 block | inhibition, % at 10 µM;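 active = thallium signal inhibited by more than 5 SD of the compound-free buffer control wells, on both duplicate plates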;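 also: 0% = assay buffer control wells without compound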
Kir2-1 spec = mouse Kir2.1 channel inhibition, confirmation, selectivity assay for KCNK9 modulator project, cell-based, HEK293, thallium flux; shares compounds with KCNK9 block; Kir2.1 cells, FluxOR thallium flux fluorescence; inhibition, % at 10 µM; actives 4% (n = 4,900);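 active = thallium signal drop more than 5 SD beyond the mean of the no-compound control wells, seen in both duplicate plates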;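 also: signal is fluorescence rise after thallium addition divided by baseline fluorescence; plate controls were assay buffer only for no effect and full block by chlorpromazine control for full effect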
HEK293 Tl ctr = thallium flux in non-induced HEK293 cells, confirmation, counter-screen for KCNK9 inhibitor project, cell-based, second counter screen, non-induced KCNK9-HEK293; shares compounds with KCNK9 block; FluxOR thallium flux; inhibition, % at 10 µM; actives 40% (n = 4,900);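 active = thallium signal drop beyond 5 SD of the untreated control mean, on both duplicate plates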;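 also: plate controls were buffer only IC0 wells for no effect and SID17386958 at its maximal inhibitory level for full effect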
KCNK3 inh conf = retest of human KCNK3 channel inhibitors, confirmation, CHO cells, FluxOR thallium flux, triplicate; AID 651638, 2012; ratio percent of control, % at 10 µM; shares compounds with KCNK3 inh; FluxOR fluorescence; 0% buffer, 100% carvedilol maximal block; actives 99% (n = 2,400);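 active = ratio percent of control, averaged over triplicates, above buffer control mean plus 5 SD, cut at about 64% in these data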;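 also: ratio is the fluorescence rise from min to max over baseline after thallium stimulus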
KCNK3 noninduced = thallium flux inhibition in non-induced cells, primary screen, counter-screen for KCNK3 inhibitor project, cell-based, non-induced KCNK3 line, FluxOR thallium, triplicate | thallium flux ratio (lower = more inhibition) at 10 µM | shares compounds with KCNK3 inh | actives 40% (n = 2,400) | non-induced KCNK3 parental cells; active compounds read low;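 active = thallium flux ratio, averaged over three wells, more than 5 SD below the buffer control mean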;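 also: host cells are CHO cells without KCNK3 induction; ratio is peak minus trough fluorescence over baseline then normalized to buffer controls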
An asterisk follows results filed as active. Hits are enriched below; roughly 3.7% of the tested compounds scored in any of these assays.

CC(=O)c1cc2c(cc1NC(=O)CN1CCC(Cc3ccccc3)CC1)OCO2 was read as KCNK9 block inactive, KCNQ1 act inactive, KCNK3 inh inactive, hERG protect -11, Kir21 block 1.7, KCNQ1 block inactive, KCNK9 inh conf inactive, Kir2-1 spec inactive and HEK293 Tl ctr inactive.
Screening Cc1ccc(Nc2nc(NCCO)c3ccccc3n2)cc1C returned KCNK9 block inactive, KCNQ1 act inactive, KCNK3 inh -12*, hERG protect -20, Kir21 block -6.9*, KCNQ1 block 7*, KCNQ1 block val 102*, CHO Tl flux 0.39, KCNQ1 ephys val inactive, KCNQ2 inh 66%*, KCNQ1 KCNE1 spec 84%*, KCNK3 inh conf 128* and KCNK3 noninduced inactive.
`Cc1cc(N2CCN(c3nc(-c4ccccc4)cs3)CC2)c2ccccc2n1` gave KCNK9 block inactive, KCNQ1 act inactive, KCNK3 inh -14*, hERG protect -20, Kir21 block -2.1, KCNQ1 block 7*, KCNQ1 block val 130*, CHO Tl flux 0.41, KCNQ1 ephys val inactive, KCNQ2 inh 107%*, KCNQ1 KCNE1 spec 195%*, KCNK3 inh conf 136* and KCNK3 noninduced 0.13*.
Cc1cccc(NC(=O)c2cc(-c3ccccn3)nc3ccccc23)c1C was read as KCNK9 block inactive, KCNQ1 act inactive, KCNK3 inh inactive, hERG protect -20, Kir21 block 1.1 and KCNQ1 block inactive.
`O=C(O)CN1C(=O)/C(=C\c2ccccc2OCc2ccc(Cl)cc2)SC1=S` gave KCNK9 block inactive, KCNQ1 act inactive, KCNK3 inh inactive, hERG protect -9, Kir21 block 0.8, KCNQ1 block inactive, KCNK9 inh conf inactive, Kir2-1 spec inactive and HEK293 Tl ctr inactive.

Screens deposited in PubChem by Johns Hopkins Ion Channel Center.
